Rows were chosen to be rich in hits. Some 2.5% of all compounds tested hit in one or more screens of this group.
NR2E3 ag-1: NR2E3 agonists in two-hybrid cells, primary screen, cell-based, luminescence, CHO-S, Gal4-NCOR/VP16-NR2E3; luciferase; inhibition of corepressor binding, % at 3.98 µM; actives 0.35% (n = 360,000); AID 602229, 2012;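 active = inhibition above the mean of all tested compounds plus 3 SD, cut at about 70% in these data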;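 note: 0% = DMSO with NR2E3 transfected cells and 100% = cells lacking NR2E3 construct; higher means lower luciferase signal from less NR2E3 corepressor binding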
NR2E3 ag-2: inhibitors of NR2E3-RetCOR corepressor binding, primary screen, NR2E3 agonist project, biochemical, TR-FRET, GST-NR2E3, biotin-RetCOR; Photoreceptor-specific nuclear receptor (Homo sapiens), Q9Y5X4; 1536-well; inhibition of corepressor binding, % at 4.78 µM; actives 0.12% (n = 320,000); AID 2300, 2010;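 active = percent inhibition above the cutoff of mean plus 3 SD of all tested compounds, set per screening campaign, cut at about 20% in these data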;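 note: 0% = DMSO wells and 100% = biotin wells as full block of FRET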
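Assay system: NR2E3–RetCOR corepressor complex. Quantity: 1.35 nM GST-NR2E3. Buffer or medium: pH 7.5 Tris-based buffer. Reagent: biotinylated RetCOR corepressor at 7 nM final. Schedule: 5 h at 4 °C. Detection: TR-FRET, emission read at 617 and 671 nm. Replicates: one well per compound, singlicate testing.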
ADAM17 inh: ADAM17 inhibitors, primary screen, biochemical, QFRET; Disintegrin and metalloproteinase domain-containing protein 17 (Homo sapiens), P78536; recombinant ADAM17, EDANS/DABCYL FRET peptide cleavage; inhibition, % at 6.95 µM; actives 0.83% (n = 370,000);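 active = inhibition above the mean of compounds lying between control limits plus 3 SD, set per campaign, cut at about 8.5% in these data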;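 note: 0% = DMSO-only wells as the low control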
Target sequence (P78536 215-824 limits assumed): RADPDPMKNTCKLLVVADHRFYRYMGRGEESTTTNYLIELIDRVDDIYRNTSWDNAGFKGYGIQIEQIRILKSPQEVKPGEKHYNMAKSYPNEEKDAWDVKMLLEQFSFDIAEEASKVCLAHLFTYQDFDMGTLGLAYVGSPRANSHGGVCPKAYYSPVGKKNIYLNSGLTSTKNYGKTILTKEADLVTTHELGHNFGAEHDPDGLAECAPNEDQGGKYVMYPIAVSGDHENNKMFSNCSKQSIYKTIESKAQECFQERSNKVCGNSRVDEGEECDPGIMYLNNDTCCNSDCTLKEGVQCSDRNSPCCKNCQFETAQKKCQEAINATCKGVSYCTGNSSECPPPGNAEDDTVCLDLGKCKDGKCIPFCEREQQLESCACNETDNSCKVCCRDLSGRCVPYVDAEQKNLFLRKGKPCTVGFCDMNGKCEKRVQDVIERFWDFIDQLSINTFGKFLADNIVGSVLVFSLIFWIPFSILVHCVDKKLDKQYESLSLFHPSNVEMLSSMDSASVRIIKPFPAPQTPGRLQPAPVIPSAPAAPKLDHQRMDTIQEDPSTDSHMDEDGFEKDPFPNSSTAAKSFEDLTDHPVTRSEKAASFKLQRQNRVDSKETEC
ADAM10 inh: human ADAM10 inhibitors, primary screen, biochemical, QFRET, HTS. Disintegrin and metalloproteinase domain-containing protein 10 (Homo sapiens), O14672. recombinant ADAM10, EDANS/DABCYL FRET peptide cleavage, 3 h. inhibition, % at 7 µM. AID 720582, 2013. actives 0.62% (n = 370,000);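 active = inhibition above a per-campaign cutoff equal to the mean of compounds falling between control-based bounds plus 3 SD, cut at about 20% in these data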;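 note: 0% = DMSO wells while the 100% control is not disclosed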
JMJD2C inh: inhibitors of GASC-1 histone demethylase, primary screen, biochemical, fluorescence, DELFIA europium; Lysine-specific demethylase 4C (Homo sapiens), Q9H3R0; GST-JMJD2C(1-420) H3K9me3 demethylation; inhibition, % at 2.35 µM; actives 0.069% (n = 330,000);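 active = more than half of a compound's replicate wells show inhibition beyond 50%, single wells judged on their own value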;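 note: signal counts dimethyl H3K9 product captured on neutravidin plate; 0% = median of DMSO wells and 100% = 0.3 times that DMSO median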
proKLK7 act: proKLK7 zymogen activators, primary screen, biochemical, fluorescence intensity; Kallikrein-7 (Homo sapiens), P49862; purified proKLK7, EDANS-DABCYL substrate fluorescence; 100% is mature enzyme control, 0% vehicle; activation, % at 7 µM; actives 0.9% (n = 370,000); AID 652039, 2013;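 active = activation above the mean of all tested compounds plus 3 SD, computed per campaign excluding outliers beyond control limits, cut at about 13% in these data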
ADAM10 confirm: human ADAM10 inhibitors, confirmation, biochemical, QFRET, triplicate; shares compounds with ADAM10 inh; ADAM10 QFRET peptide cleavage, EDANS fluorescence; inhibition, % at 6.95 µM; actives 1% (n = 2,100);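 active = inhibition above about 20% chosen separately for each screening run, limit read from the data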;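 note: 0% = DMSO wells and 100% = marimastat wells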
ADAM17 ctr: ADAM17 inhibitors, counter-screen for ADAM10 exosite inhibitor project, biochemical, QFRET, high throughput. shares compounds with ADAM10 inh. ADAM17 QFRET peptide cleavage, EDANS fluorescence. inhibition, % at 6.95 µM. actives 0.5% (n = 2,100);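 active = mean triplicate inhibition above the solvent-only control wells' mean plus 3 SD, cut at about 12% in these data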;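 note: 0% = DMSO wells and 100% = marimastat wells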
ADAM10 counter: ADAM10 inhibitors, counter-screen for ADAM17 exosite inhibitor project, biochemical, FRET, human ADAM10; shares compounds with ADAM17 inh; AID 743256, 2014; actives 47% (n = 2,900); inhibition, % at 6.95 µM; recombinant ADAM10, EDANS/DABCYL FRET peptide cleavage, 3 h;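 active = mean inhibition over the triplicate runs exceeds the activity threshold set in the earlier primary screen, cut at about 20% in these data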;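 note: 0% = DMSO wells and 100% = marimastat wells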
ADAM17 confirm: ADAM17 inhibitors, hit retest, confirmation, biochemical, QFRET peptide cleavage; shares compounds with ADAM17 inh; recombinant ADAM17, EDANS/DABCYL QFRET peptide cleavage; inhibition, % at 6.95 µM; actives 65% (n = 2,900);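 active = mean inhibition across replicates above the hit cutoff set in the primary screen, cut at about 8.5% in these data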;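 note: 0% = DMSO wells and 100% = marimastat wells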
Starred values were filed as active, the others as inactive; x = not tested or not shown.

SMILES | NR2E3 ag-1 | NR2E3 ag-2 | ADAM17 inh | ADAM10 inh | JMJD2C inh | proKLK7 act | ADAM10 confirm | ADAM17 ctr | ADAM10 counter | ADAM17 confirm
C=CC[C@@H](CC(=O)N(CCO)Cc1ccccc1)C(=O)N[C@H](COC(=O)[C@@H](CC=C)Cc1ccc(F)cc1)c1ccccc1 | -45 | x | 15* | 34* | -11 | 0 | 9 | 4 | 33* | 17*
COc1ccc(NC(C)C(=O)N/N=C/c2ccccc2OCc2cccc(Br)c2)cc1 (stereo not drawn) | -34 | 2 | 8.8* | 21* | -9 | 0 | 11 | 3 | 48* | 22*
COC(=O)[C@]12CCCCC=C1N(Cc1ccco1)C(=O)[C@H](CC(=O)N1CCOCC1)C2 | -14 | x | -3 | -5 | x | 0 | x | x | x | x
COc1ccc(-c2ccnc3nc(-n4cccc4)nn23)cc1 | -15 | 0 | -97 | -324 | 8 | -2 | x | x | x | x
CCO[C@H]1OC(C(=O)N2CCN(Cc3ccc4c(c3)OCO4)CC2)=C[C@@H](c2ccc(Br)cc2)[C@@H]1CCCO | 23 | 3 | 9.2* | 25* | 5 | 0 | 0 | 0 | 13 | 7
NS(=O)(=O)c1ccc(CCNC(=O)c2ccc3c(c2)N(Cc2ccccc2)CCS3)cc1 | -8 | 2 | -53 | -210 | 8 | -16 | x | x | x | x
CCOC(=O)Cn1c2ccccc2c2nc3ccccc3nc21 | -9 | 2 | -5 | -19 | 3 | 0 | x | x | x | x
O=C(c1ccc(Cl)cc1)N1CCC(O)(CSc2ccc(Cl)cc2Cl)CC1 | -5 | -2 | 9.4* | 27* | x | 1 | 4 | 2 | 27* | 11*
CC(C)(C)NC(=O)C(c1c[nH]c2ccccc12)N(C(=O)Cn1nnc(-c2ccc(F)cc2)n1)c1cccc(O)c1 (stereo not drawn) | -24 | -2 | 14* | 28* | 6 | 0 | 8 | 3 | 32* | 19*
Oc1ccc(Cl)cc1CNCc1ccc(Cl)cc1 | 11 | 2 | -2 | 1 | 7 | 0 | x | x | x | x
Cc1ccc(-c2[nH]c3ccccc3c2SCCNC(=O)c2ccc(S(=O)(=O)N3CCOCC3)cc2)cc1 | 19 | -3 | 11* | 24* | 14 | -3 | 7 | 2 | 27* | 16*
CC(C)Cc1ccc(/C=C/C(=O)NC2CC2)cc1 | -105 | -2 | 0 | -4 | 22 | 0 | x | x | x | x
Nc1ncnc(Nc2cccc(C(F)(F)F)c2)n1 | 17 | 2 | -1 | 7 | 2 | 0 | x | x | x | x
CCN(C(=O)CC(C)C)c1nnc(Cn2nnc3ccccc32)s1 | -4 | 5 | -5 | -5 | -1 | 0 | x | x | x | x
O=C(Nc1ccc(F)c(Cl)c1)c1cc(C2CCCN(S(=O)(=O)c3cccc4cccnc34)C2)on1 (stereo not drawn) | -38 | x | 12* | 25* | x | 0 | 4 | 2 | 25* | 13*
CC1(C(=O)Nc2cccc(C#N)c2)CCN1C(=O)C1(c2ccccc2)CC1 (stereo not drawn) | -14 | x | -3 | -3 | x | 1 | x | x | x | x
Cc1cccc(/C=N/NC(=O)Cn2nnnc2N)n1 | 5 | 1 | -1 | -3 | 5 | 0 | x | x | x | x
Cc1cc(=O)cc(C)n1-c1ccccc1Br | -31 | 2 | -5 | 3 | -11 | -1 | x | x | x | x
COCCNC(=S)Nc1ccc2[nH]c(=O)[nH]c2c1 | -4 | 2 | 2 | 5 | -7 | 0 | x | x | x | x
Cc1ccc(C)c(OCC(=O)N(C)CC(=O)Nc2ccc(Cl)c(C(F)(F)F)c2)c1 | 10 | 0 | 8.8* | 23* | -7 | 0 | 4 | 0 | 31* | 17*
C=CC(=O)Nc1cccc(Oc2cc(Cl)nc3[nH]ccc23)c1 | -28 | x | 11* | 21* | -1 | 0 | 4 | 2 | 11 | 10*
CC(C)C[C@H](NC(=O)c1[nH]cnc1C(=O)N[C@@H](C)C(=O)OCc1ccccc1)C(=O)OCc1ccccc1 | -10 | x | 12* | 25* | x | 0 | 10 | 3 | 40* | 21*
COc1ccc(C2Nc3ccccc3C(=O)N2Cc2ccco2)cc1COc1ccccc1F (stereo not drawn) | -34 | -3 | -73 | -189 | -8 | -17 | x | x | x | x
Cc1ccc(NS(=O)(=O)c2ccc(C)c(NC(=O)c3ccc(S(=O)(=O)N4CCCCCC4)cc3)c2)c(C)c1 | 15 | x | 8.8* | 23* | x | -1 | 10 | 3 | 46* | 24*
COc1cc(/C=N/NC(=O)COc2cccc(F)c2)ccc1OS(=O)(=O)c1ccc(C)cc1 | -21 | 4 | 13* | 25* | 3 | 0 | 8 | 3 | 24* | 16*
COc1ccc(Cl)cc1NC(=S)NCCc1c[nH]c2ccccc12 | 14 | -2 | 10* | 22* | -9 | 0 | 4 | 1 | 36* | 21*
OC(CSc1ccc(F)cc1)CN1CCN(c2ccccc2)CC1 (stereo not drawn) | -5 | 3 | -5 | -6 | 2 | 0 | x | x | x | x

Source: PubChem BioAssay
